Data on four molecules can be found in article PMC5093073 (Cancer prevention research (Philadelphia, Pa.), 2016).

Assay [1] relates to systemic PGE2 biosynthesis. The note with it: ibuprofen 800 mg 4 times daily; cited from earlier work.
Assay [2] concerns platelet-A549 cell aggregates. Type of assay: cell-based, human. The note with it: platelets from blood treated with 100 µM aspirin 40 min, washed, ADP-activated.
A further assay relates to platelet TxB2 production. As to the kind of experiment: Serum thromboxane B2 levels in healthy volunteers. It is filed as in vivo, human. The settings on record: aspirin 81 mg daily 2 weeks.
Assay [3] deals with adenocarcinoma metastasis. The settings on record: cited from earlier work.
Assay [4] deals with COX-derived PGE2 in HCC827 lung adenocarcinoma cells. Briefly: PGE2 biosynthesis from [2H8]AA in HCC827 cells. It is filed as cell-based. The settings on record: Homo sapiens, HCC827, read-out: IC50 for inhibition of PGE2 biosynthesis.
The target of the next assay is T1, COX-2 (Homo sapiens, UniProt P35354).
T1 sequence (P35354 18-604): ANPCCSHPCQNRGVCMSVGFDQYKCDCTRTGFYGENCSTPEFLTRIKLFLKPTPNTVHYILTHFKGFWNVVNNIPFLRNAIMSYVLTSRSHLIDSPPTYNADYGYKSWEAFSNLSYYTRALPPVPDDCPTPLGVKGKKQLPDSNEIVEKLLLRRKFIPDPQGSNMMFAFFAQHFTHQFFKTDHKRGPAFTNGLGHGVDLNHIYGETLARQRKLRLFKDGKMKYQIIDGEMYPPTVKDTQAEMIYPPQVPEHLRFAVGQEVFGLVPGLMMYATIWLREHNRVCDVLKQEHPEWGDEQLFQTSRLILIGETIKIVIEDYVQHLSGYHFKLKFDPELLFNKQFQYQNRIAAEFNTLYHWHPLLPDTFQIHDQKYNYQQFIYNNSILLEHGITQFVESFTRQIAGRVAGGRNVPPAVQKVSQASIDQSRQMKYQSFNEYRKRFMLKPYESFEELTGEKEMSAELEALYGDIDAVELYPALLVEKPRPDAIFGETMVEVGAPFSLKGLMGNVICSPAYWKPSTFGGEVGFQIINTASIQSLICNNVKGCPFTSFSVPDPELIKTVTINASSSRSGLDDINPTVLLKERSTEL
Type of assay: cell-based. The note with it: IL-1β-activated A549, pretreated with 100 µM aspirin.

Assay [5] deals with COX-derived PGE2 in H2122 lung adenocarcinoma cells. As to the kind of experiment: PGE2 biosynthesis from [2H8]AA in H2122 cells. It is filed as cell-based, human. The procedure, abridged:
(§1)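 Cells grown in DMEM with 10% FBS at 37°C, 5% CO₂, then given 1 ng/ml IL-1β for 24 h at 90% confluence to induce COX-2. In albumin-free medium, cells were preincubated for 30 min at 37°C with graded concentrations of test compound. Then 2.0 µM [²H₈]AA was added for 15 min, and the medium was harvested for GC/NICI/MS measurement of [²H₈]-PGE₂.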

The subject of assay [6] is COX-derived PGE2 in A549 lung adenocarcinoma cells. Briefly: PGE2 biosynthesis from [2H8]AA in A549 cells. It is filed as cell-based, human. The settings on record: for inhibition of PGE2 synthesis: IL-1β-activated A549, 100 nM inhibitor. Summed up: as §1
Assay [7] relates to COX-derived PGE2 in HCA-7 colon cancer cells. As to the kind of experiment: PGE2 biosynthesis from [2H8]AA in HCA-7 cells. Type of assay: cell-based. The settings on record: Homo sapiens. The procedure, abridged: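 HCA-7 cells were grown in DMEM with 10% FBS at 37°C, 5% CO₂, without IL-1β activation. In albumin-free medium, cells were preincubated for 30 min at 37°C with test compound. Then 2.0 µM [²H₈]AA was added and incubation continued for 15 min. The harvested medium was analysed by GC/NICI/MS for [²H₈]-PGE₂.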

For assay [8], the system named is COX-derived PGE2 in HT-29 colon cancer cells. Briefly: PGE2 biosynthesis from [2H8]AA in HT-29 cells. Type of assay: cell-based. The settings on record: Homo sapiens, HT-29, read-out: IC50 for inhibition of PGE2 biosynthesis.
In assay [9] the test system is systemic PGE2 biosynthesis. As to the kind of experiment: Urinary PGE-M. It is filed as in vivo, human. The note with it: for reduction in extra-platelet PGE2 production: corrected for platelet-derived PGE2, aspirin 81 mg daily 2 weeks; for reduction of urinary PGE-M levels: aspirin 81 mg daily 2 weeks.
Assay [10] has as its system COX-1 in human washed platelets. Briefly: Prostanoid. Type of assay: cell-based. The settings on record: 100 nM inhibitor; for effect on TxB2 synthesis by washed platelets: platelets without A549 cells.

“Also recorded” adds a separate entry of the source. Where two headings read alike, the source gives them in different places.

Turning to `CC(C)Cc1ccc(C(C)C(=O)O)cc1` (stereo not drawn) [ibuprofen], in [1], the “reduction of PGE2 production in humans” value is given as 63%.
On to `CC(=O)Oc1ccccc1C(=O)O` [aspirin, acetyl salicylic acid], for which, in [2], the “COX-2 protein expression in A549 cells” value was “still upregulated”. The “PGE2 production by platelet-A549 aggregates” value in assay [2] is on record as “significantly inhibited; also recorded: effectively blocked”. Moreover, the “reduction of serum thromboxane B2 levels” value in the assay on platelet TxB2 production amounted to 96.6%. The “hazard ratio for later metastasis” value in assay [3] (adenocarcinomas other than those of the colon) is listed as 0.47; in assay [3] (colon cancers, no metastasis at diagnosis, 95% CI 0.03–0.56, p=0.007), 0.13. Besides, in [3] (patients who develop cancer while receiving aspirin), the “reduction of development of metastases” value is reported as 69%. The IC50 (commonly the midpoint of a concentration-inhibition curve) turned out to be 22.5 ± 3.2 µM in assay [4]; 15 ± 1.3 µM in assay [5] (Homo sapiens, NCI-H2122, read-out: IC50 for inhibition of PGE2 biosynthesis); 7.2 ± 1.1 µM in [6] (Homo sapiens, A549, read-out: IC50 for inhibition of PGE2 biosynthesis); 3.9 ± 0.7 µM in [7] (HCA-7, read-out: IC50 for inhibition of PGE2 biosynthesis); 8.9 ± 1.2 µM in assay [8]. Also, the “blockade of COX-2 labeling by fluorocoxib A” value on COX-2 is reported as “effectively blocked COX-2 labeling; also recorded: inhibited COX-2 associated fluorocoxib A fluorescence”. Besides, the figures for the “reduction in extra-platelet PGE2 production” value in [9] (females) and in assay [9] (males) were 55.4% and 38.6%, respectively. Also, the “reduction of urinary PGE-M levels” value in [9] (healthy females) is on record as 56%; in assay [9] (healthy males), 39%.
Regarding `CS(=O)(=O)Nc1ccc([N+](=O)[O-])cc1OC1CCCCC1` [NS-398], in [10], the “effect on PGE2 production in washed platelets” value was “does not block” and the “effect on TxB2 synthesis by washed platelets” value was “did not inhibit; also recorded: does not block”. In addition, the “inhibition of PGE2 synthesis” value in [6] is on record as “fully blocks”.
Regarding `Cc1onc(-c2ccccc2)c1-c1ccc(S(N)(=O)=O)cc1` [valdecoxib], the “effect on TxB2 synthesis by washed platelets” value in assay [10] was “no effect”. Also, the “inhibition of PGE2 synthesis” value in assay [5] (H2122, 100 nM inhibitor) is “fully inhibited”; in [6] it was “fully inhibited”. The inhibition – broadly, the share of the control response that was lost under treatment – at 0.1 µM in [7] (HCA-7, read-out: inhibition of PGE2 synthesis) was determined as 60%.
